Laboratory results taken from ChEMBL document CHEMBL1141653, “New bis(2-aminoimidazoline) and bisguanidine DNA minor groove binders with potent in vivo antitrypanosomal and antiplasmodial activity” (J Med Chem, 2008).
pIC50: −log10 of the molar value. Active and inactive are the calls of the source. No cut-off for these calls is given here.

Tested on: not listed separately
Assay: Selectivity index, ratio of IC50 for rat L6 cells to IC50 for Trypanosoma brucei rhodesiense STIB900
Format: functional
Settings: not given
Summary of the method: (§1)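 Ratio of the IC₅₀ on L-6 rat skeletal myoblasts to the parasite IC₅₀. Cytotoxicity measured in RPMI 1640 with L-glutamine and 10% FBS, serial dilutions 90 to 0.123 µg/mL, duplicate. After 72 h, Alamar blue (resazurin) added for 2 h. Fluorescence read at ex 536 / em 588 nm.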

Compound | Ratio IC50
c1cc(Sc2ccc(NC3=NCCN3)cc2)ccc1NC1=NCCN1 | 60
N=C(N)Nc1ccc(CCc2ccc(NC(=N)N)cc2)cc1 | 24
Cl.Cl.N=C(N)Nc1ccc(NC(=O)c2ccc(NC(=N)N)cc2)cc1 | 319
c1cc(Oc2ccc(NC3=NCCN3)cc2)ccc1NC1=NCCN1 | 88
c1cc(N2CCN(c3ccc(NC4=NCCN4)cc3)CC2)ccc1NC1=NCCN1 | 881
N=C(N)Nc1ccc2c(c1)Cc1ccc(NC(=N)N)cc1C2 | 15
Cl.O=C(Nc1ccc(NC2=NCCN2)cc1)Nc1ccc(NC2=NCCN2)cc1 | 852
CCCCC[P+](CCCCC)(CCCCC)Cc1ccc(C(=O)c2ccc(C[P+](CCCCC)(CCCCC)CCCCC)cc2)cc1.[Br-].[Br-] | 29
c1cc2c(cc1NC1=NCCN1)Cc1ccc(NC3=NCCN3)cc1C2 | 620

Tested on: Plasmodium berghei
Assay: Antiplasmodial activity as survival against Plasmodium berghei ANKA infection in NMRI mice (Mus musculus) at 50 mg/kg intraperitoneal dose for 4 days
Settings: not given

Compound | Survival
c1cc(Sc2ccc(NC3=NCCN3)cc2)ccc1NC1=NCCN1 | 11.3 days

Tested on: Mus musculus
Assay: Toxicity in Plasmodium berghei ANKA infected NMRI mice (Mus musculus) at 50 mg/kg, intraperitoneally for 4 days
Format: organism-based
Parameters: dose 50 mg/kg, route intraperitoneal
Settings: in vivo, ip, 96 h
Summary of the method: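 Toxicity recorded in the P. berghei ANKA model. Female NMRI mice (20–22 g), three per group, infected iv with 2 × 10⁷ parasitized erythrocytes. Compound in DMSO diluted 10-fold in water, dosed ip at 4, 24, 48 and 72 h post-infection. Survival followed up to 30 days after infection.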

Compound | Activity
N=C(N)Nc1ccc(CCc2ccc(NC(=N)N)cc2)cc1 | Toxic
N=C(N)Nc1ccc2c(c1)Cc1ccc(NC(=N)N)cc1C2 | Toxic

Tested on: L6
Assay: Cytotoxicity against rat L6 cells
Format: cell-based
Settings: not given

Compound | pIC50
c1cc(Sc2ccc(NC3=NCCN3)cc2)ccc1NC1=NCCN1 | 4.63
N=C(N)Nc1ccc(CCc2ccc(NC(=N)N)cc2)cc1 | 5.96
Cl.Cl.N=C(N)Nc1ccc(NC(=O)c2ccc(NC(=N)N)cc2)cc1 | 4.94
c1cc(Oc2ccc(NC3=NCCN3)cc2)ccc1NC1=NCCN1 | 4.39
c1cc(N2CCN(c3ccc(NC4=NCCN4)cc3)CC2)ccc1NC1=NCCN1 | 3.98
N=C(N)Nc1ccc2c(c1)Cc1ccc(NC(=N)N)cc1C2 | 6.14
Cl.O=C(Nc1ccc(NC2=NCCN2)cc1)Nc1ccc(NC2=NCCN2)cc1 | 3.98
CCCCC[P+](CCCCC)(CCCCC)Cc1ccc(C(=O)c2ccc(C[P+](CCCCC)(CCCCC)CCCCC)cc2)cc1.[Br-].[Br-] | 4.93
c1cc2c(cc1NC1=NCCN1)Cc1ccc(NC3=NCCN3)cc1C2 | 4.43

Tested on: Plasmodium berghei
Assay: Antiplasmodial activity as survival against Plasmodium berghei ANKA infection in NMRI mice (Mus musculus) at 30 mg/kg intraperitoneal dose for 4 days
Settings: not given

Compound | Survival
c1cc(Oc2ccc(NC3=NCCN3)cc2)ccc1NC1=NCCN1 | 7 days

Tested on: Plasmodium berghei
Assay: Antiplasmodial activity against Plasmodium berghei ANKA infected NMRI mice (Mus musculus) as reduced parasitemia at 50 mg/kg intraperitoneal dose after 4 days
Parameters: scale not given: the % may be the effect or the level left
Settings: not given

Compound | Activity
c1cc(Sc2ccc(NC3=NCCN3)cc2)ccc1NC1=NCCN1 | 97.5%

Tested on: Plasmodium falciparum
Assay: Antiplasmodial activity against Plasmodium falciparum K1 in [3H]hypoxanthine incorporation assay
Format: functional, organism-based
Settings: K1, 72 h
Summary of the method: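 K1 erythrocytic stages in RPMI 1640 without hypoxanthine with AlbuMax, human A⁺ red cells at 2.5% hematocrit, 0.3% parasitemia. Compounds taken from 10 mg/mL DMSO stock, tested as serial doubling dilutions at 37 °C in 4% CO₂/3% O₂/93% N₂. After 48 h, ³H-hypoxanthine (0.5 µCi) added for 24 h more; incorporation by scintillation counting. IC₅₀ from sigmoidal curves.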

Compound | pIC50
c1cc(Sc2ccc(NC3=NCCN3)cc2)ccc1NC1=NCCN1 | 7.60
N=C(N)Nc1ccc(CCc2ccc(NC(=N)N)cc2)cc1 | 7.72
Cl.Cl.N=C(N)Nc1ccc(NC(=O)c2ccc(NC(=N)N)cc2)cc1 | 7.26
c1cc(Oc2ccc(NC3=NCCN3)cc2)ccc1NC1=NCCN1 | 7.42
c1cc(N2CCN(c3ccc(NC4=NCCN4)cc3)CC2)ccc1NC1=NCCN1 | 7.91
N=C(N)Nc1ccc2c(c1)Cc1ccc(NC(=N)N)cc1C2 | 8.06
Cl.O=C(Nc1ccc(NC2=NCCN2)cc1)Nc1ccc(NC2=NCCN2)cc1 | 7.55
CCCCC[P+](CCCCC)(CCCCC)Cc1ccc(C(=O)c2ccc(C[P+](CCCCC)(CCCCC)CCCCC)cc2)cc1.[Br-].[Br-] | 7.28
c1cc2c(cc1NC1=NCCN1)Cc1ccc(NC3=NCCN3)cc1C2 | 7.73

Tested on: Trypanosoma brucei rhodesiense
Assay: Antitrypanosomal activity against Trypanosoma brucei rhodesiense STIB900
Format: functional, organism-based
Settings: not given
Summary of the method: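 Bloodstream forms (10⁴ per well) in MEM with 15% heat-inactivated horse serum, 25 mM HEPES, 2-mercaptoethanol, hypoxanthine. 3-fold serial dilutions from 90 to 0.123 µg/mL, in duplicate. Incubation 72 h at 37 °C, 5% CO₂. Resazurin then added for 2–4 h more. Fluorescence read at ex 536 / em 588 nm.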

Compound | pIC50
c1cc(Sc2ccc(NC3=NCCN3)cc2)ccc1NC1=NCCN1 | 6.41
N=C(N)Nc1ccc(CCc2ccc(NC(=N)N)cc2)cc1 | 7.35
Cl.Cl.N=C(N)Nc1ccc(NC(=O)c2ccc(NC(=N)N)cc2)cc1 | 7.44
c1cc(Oc2ccc(NC3=NCCN3)cc2)ccc1NC1=NCCN1 | 6.33
c1cc(N2CCN(c3ccc(NC4=NCCN4)cc3)CC2)ccc1NC1=NCCN1 | 6.93
N=C(N)Nc1ccc2c(c1)Cc1ccc(NC(=N)N)cc1C2 | 7.30
Cl.O=C(Nc1ccc(NC2=NCCN2)cc1)Nc1ccc(NC2=NCCN2)cc1 | 6.91
CCCCC[P+](CCCCC)(CCCCC)Cc1ccc(C(=O)c2ccc(C[P+](CCCCC)(CCCCC)CCCCC)cc2)cc1.[Br-].[Br-] | 6.38
c1cc2c(cc1NC1=NCCN1)Cc1ccc(NC3=NCCN3)cc1C2 | 7.22

Tested on: Plasmodium berghei (ANKA)
Assay: Antiplasmodial activity as survival against Plasmodium berghei ANKA infection in NMRI mice (Mus musculus) at 20 mg/kg intraperitoneal dose for 4 days
Settings: not given

Compound | Survival
c1cc(N2CCN(c3ccc(NC4=NCCN4)cc3)CC2)ccc1NC1=NCCN1 | 7 days

Tested on: not listed separately
Assay: Binding affinity for DNA assessed as thermal melting temperature
Settings: not given
Summary of the method: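 Thermal melting of poly(dA)·poly(dT): DNA at 40 µM base with compound at 12 µM (ratio 0.3) in MES 0.01 M / EDTA 0.001 M buffer, pH 6.25. A260 followed from 20 to 95 °C at 0.5 °C/min. Value is ΔTm.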

Compound | ΔTm
c1cc(Sc2ccc(NC3=NCCN3)cc2)ccc1NC1=NCCN1 | 24.1 °C
N=C(N)Nc1ccc(CCc2ccc(NC(=N)N)cc2)cc1 | 26.1 °C
Cl.Cl.N=C(N)Nc1ccc(NC(=O)c2ccc(NC(=N)N)cc2)cc1 | 40.1 °C
c1cc(Oc2ccc(NC3=NCCN3)cc2)ccc1NC1=NCCN1 | 27.1 °C
c1cc(N2CCN(c3ccc(NC4=NCCN4)cc3)CC2)ccc1NC1=NCCN1 | 38.8 °C
N=C(N)Nc1ccc2c(c1)Cc1ccc(NC(=N)N)cc1C2 | 31.1 °C
Cl.O=C(Nc1ccc(NC2=NCCN2)cc1)Nc1ccc(NC2=NCCN2)cc1 | 31 °C
CCCCC[P+](CCCCC)(CCCCC)Cc1ccc(C(=O)c2ccc(C[P+](CCCCC)(CCCCC)CCCCC)cc2)cc1.[Br-].[Br-] | 1.2 °C
c1cc2c(cc1NC1=NCCN1)Cc1ccc(NC3=NCCN3)cc1C2 | 33.2 °C

Tested on: Trypanosoma brucei rhodesiense
Assay: Antitrypanosomal activity against Trypanosoma brucei rhodesiense STIB900 infected NMRI mouse assessed as survival of animals administered at 20 mg/kg, ip after 4 days
Format: functional
Settings: route intraperitoneal
Summary of the method: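 Mice infected ip with 2 × 10⁴ bloodstream forms of T. b. rhodesiense STIB900. Groups of four treated ip on days 3–6, untreated control group. Parasitemia checked every second day to day 14, then twice weekly to day 60. Deaths recorded for mean survival time. Surviving aparasitemic mice at 60 days counted as cured.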

Compound | Survival
Cl.Cl.N=C(N)Nc1ccc(NC(=O)c2ccc(NC(=N)N)cc2)cc1 | >60 days
Cl.O=C(Nc1ccc(NC2=NCCN2)cc1)Nc1ccc(NC2=NCCN2)cc1 | >60 days
c1cc2c(cc1NC1=NCCN1)Cc1ccc(NC3=NCCN3)cc1C2 | >60 days

Tested on: Plasmodium berghei
Assay: Antiplasmodial activity against parasitemia in Plasmodium berghei ANKA infected NMRI mice (Mus musculus) at 30 mg/kg intraperitoneal dose after 4 days
Settings: not given

Compound | Activity
c1cc(Oc2ccc(NC3=NCCN3)cc2)ccc1NC1=NCCN1 | 44.1%

Tested on: not listed separately
Assay: Selectivity index, ratio of IC50 for rat L6 cells to IC50 for Plasmodium falciparum K1
Format: functional
Settings: not given
Summary of the method: as §1

Compound | Ratio IC50
c1cc(Sc2ccc(NC3=NCCN3)cc2)ccc1NC1=NCCN1 | 932
N=C(N)Nc1ccc(CCc2ccc(NC(=N)N)cc2)cc1 | 57
Cl.Cl.N=C(N)Nc1ccc(NC(=O)c2ccc(NC(=N)N)cc2)cc1 | 209
c1cc(Oc2ccc(NC3=NCCN3)cc2)ccc1NC1=NCCN1 | 1079
c1cc(N2CCN(c3ccc(NC4=NCCN4)cc3)CC2)ccc1NC1=NCCN1 | 8455
N=C(N)Nc1ccc2c(c1)Cc1ccc(NC(=N)N)cc1C2 | 83
Cl.O=C(Nc1ccc(NC2=NCCN2)cc1)Nc1ccc(NC2=NCCN2)cc1 | 3714
CCCCC[P+](CCCCC)(CCCCC)Cc1ccc(C(=O)c2ccc(C[P+](CCCCC)(CCCCC)CCCCC)cc2)cc1.[Br-].[Br-] | 223
c1cc2c(cc1NC1=NCCN1)Cc1ccc(NC3=NCCN3)cc1C2 | 2000

Tested on: Ferriprotoporphyrin IX
Assay: Inhibition of ferriprotoporphyrin 9 biomineralization at 1 mg/ml
Format: functional
Settings: not given
Summary of the method: (§2)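 β-Hematin formation: hemin chloride (0.5 mg/mL in DMSO) with 0.5 M sodium acetate pH 4.4 and drug dilutions, 37 °C for 18–24 h. Pellet washed with DMSO, dissolved in 0.1 N NaOH, A405 read. Percent inhibition relative to solvent control. IC₅₀ derived, or percent inhibition at 1 mg/mL (highest concentration) given when no IC₅₀.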

Compound | inhibition
N=C(N)Nc1ccc(CCc2ccc(NC(=N)N)cc2)cc1 | 0%
Cl.Cl.N=C(N)Nc1ccc(NC(=O)c2ccc(NC(=N)N)cc2)cc1 | 0%
c1cc(Oc2ccc(NC3=NCCN3)cc2)ccc1NC1=NCCN1 | 0%
N=C(N)Nc1ccc2c(c1)Cc1ccc(NC(=N)N)cc1C2 | 0%

Tested on: Ferriprotoporphyrin IX
Assay: Inhibition of ferriprotoporphyrin 9 biomineralization
Format: functional
Settings: not given
Summary of the method: as §2

Compound | pIC50
c1cc(Sc2ccc(NC3=NCCN3)cc2)ccc1NC1=NCCN1 | 3.02
c1cc(N2CCN(c3ccc(NC4=NCCN4)cc3)CC2)ccc1NC1=NCCN1 | 3.89
Cl.O=C(Nc1ccc(NC2=NCCN2)cc1)Nc1ccc(NC2=NCCN2)cc1 | 3.41
CCCCC[P+](CCCCC)(CCCCC)Cc1ccc(C(=O)c2ccc(C[P+](CCCCC)(CCCCC)CCCCC)cc2)cc1.[Br-].[Br-] | 3.66
c1cc2c(cc1NC1=NCCN1)Cc1ccc(NC3=NCCN3)cc1C2 | 3.79

Tested on: Trypanosoma brucei rhodesiense
Assay: Antitrypanosomal activity against Trypanosoma brucei rhodesiense STIB900 infected NMRI mouse assessed as number of cured animals at 20 mg/kg, ip after 4 days
Format: functional, organism-based
Parameters: dose 20 mg/kg
Settings: not given
Summary of the method: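 Mice infected ip with 2 × 10⁴ STIB900 bloodstream forms. Groups of four treated ip on days 3–6, with an untreated control group. Parasitemia checked every second day to day 14, then twice weekly to day 60. Mice surviving and aparasitemic at 60 days counted as cured.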

Compound | Activity
Cl.Cl.N=C(N)Nc1ccc(NC(=O)c2ccc(NC(=N)N)cc2)cc1 | Active
Cl.O=C(Nc1ccc(NC2=NCCN2)cc1)Nc1ccc(NC2=NCCN2)cc1 | Active
c1cc2c(cc1NC1=NCCN1)Cc1ccc(NC3=NCCN3)cc1C2 | Active

Tested on: Plasmodium berghei (ANKA)
Assay: Antiplasmodial activity against parasitemia in Plasmodium berghei ANKA infected NMRI mice (Mus musculus) at 20 mg/kg intraperitoneal dose after 4 days
Settings: not given

Compound | Activity
c1cc(N2CCN(c3ccc(NC4=NCCN4)cc3)CC2)ccc1NC1=NCCN1 | 0%
